The target in data set [1] is T1, ALAS/ALAS (single chain dimeric ALAS) (Mus musculus, UniProt P08680).
T1 sequence (P08680 50-587): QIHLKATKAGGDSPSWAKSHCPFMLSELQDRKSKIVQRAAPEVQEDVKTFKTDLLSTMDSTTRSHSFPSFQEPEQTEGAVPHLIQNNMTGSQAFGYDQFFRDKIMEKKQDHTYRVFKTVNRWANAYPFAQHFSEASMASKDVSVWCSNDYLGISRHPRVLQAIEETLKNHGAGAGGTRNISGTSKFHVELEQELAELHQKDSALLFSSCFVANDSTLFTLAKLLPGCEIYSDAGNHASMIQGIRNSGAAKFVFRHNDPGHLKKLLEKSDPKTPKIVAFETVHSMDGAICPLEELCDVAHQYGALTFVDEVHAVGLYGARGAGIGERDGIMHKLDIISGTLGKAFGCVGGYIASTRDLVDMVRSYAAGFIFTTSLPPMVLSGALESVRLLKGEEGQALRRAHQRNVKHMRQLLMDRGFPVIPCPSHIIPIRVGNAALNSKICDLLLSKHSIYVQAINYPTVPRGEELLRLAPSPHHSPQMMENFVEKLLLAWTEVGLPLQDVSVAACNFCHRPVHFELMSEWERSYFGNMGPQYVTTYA
The data set can be described thus: dissociation constant for ALA binding.

The next data set has as its system ALAS/AONS. The data set can be described thus: continuous coupled spectrophotometric assay. Particulars: read-out: KmSCoA; ALAS site; co-substrate glycine; 30 °C. Type of data set: biochemical, Mus musculus; Escherichia coli. The method in brief:
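ALAS/AONS chimera was expressed in E. coli DH5α and purified by 20–40% ammonium sulfate fractionation, Ultrogel ACA-44 gel filtration and Q-Sepharose (100–150 mM KCl gradient). Its concentration was taken on a 96 kD subunit basis. ALAS-site activity was read continuously by spectrophotometry at 30 °C, varying one substrate with the other held constant. Km came from Michaelis-Menten nonlinear regression.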

The data set “SEC” concerns the molecule itself. The data set can be described thus: SEC.

Results on three molecules are retold here after publication PMC3136873 (Archives of biochemistry and biophysics, 2011).

The Kd is a measure of binding affinity in units of concentration. A higher Kd goes with lower affinity. As a reminder, the stoichiometry N is a count of units in the complex or per binding partner.

Consider `NCC(=O)CCC(=O)O` [ALA, 5-aminolevulinate], for which the dissociation constant (Kd) in data set [1] worked out at 1460 ± 10 nM.
With `CC(C)(COP(=O)(O)OP(=O)(O)OC[C@H]1O[C@@H](n2cnc3c(N)ncnc32)[C@H](O)[C@@H]1OP(=O)(O)O)[C@@H](O)C(=O)NCCC(=O)NCCSC(=O)CCC(=O)O` [SCoA, succinyl-CoA], in the data set with ALAS/AONS, the Km turned out to be 1.5 ± 0.2 µM.

B1: ALAS/AONS chimera (single-chain chimera of murine erythroid 5-aminolevulinate synthase and E. coli 8-amino-7-oxononanoate synthase) (enzyme, murine | E. coli)
chain: QIHLKATKAGGDSPSWAKSHCPFMLSELQDRKSKIVQRAAPEVQEDVKTFKTDLLSTMDSTTRSHSFPSFQEPEQTEGAVPHLIQNNMTGSQAFGYDQFFRDKIMEKKQDHTYRVFKTVNRWANAYPFAQHFSEASMASKDVSVWCSNDYLGISRHPRVLQAIEETLKNHGAGAGGTRNISGTSKFHVELEQELAELHQKDSALLFSSCFVANDSTLFTLAKLLPGCEIYSDAGNHASMIQGIRNSGAAKFVFRHNDPGHLKKLLEKSDPKTPKIVAFETVHSMDGAICPLEELCDVAHQYGALTFVDEVHAVGLYGARGAGIGERDGIMHKLDIISGTLGKAFGCVGGYIASTRDLVDMVRSYAAGFIFTTSLPPMVLSGALESVRLLKGEEGQALRRAHQRNVKHMRQLLMDRGFPVIPCPSHIIPIRVGNAALNSKICDLLLSKHSIYVQAINYPTVPRGEELLRLAPSPHHSPQMMENFVEKLLLAWTEVGLPLQDVSVAACNFCHRPVHFELMSEWERSYFGNMGPQYVTTYAELMSWQEKINAALDARRAADALRRRYPVAQGAGRWLVADDRQYLNFSSNDYLGLSHHPQIIRAWQQGAEQFGIGSGGSGHVSGYSVVHQALEEELAEWLGYSRALLFISGFAANQAVIAAMMAKEDRIAADRLSHASLLEAASLSPSQLRRFAHNDVTHLARLLASPCPGQQMVVTEGVFSMDGDSAPLAEIQQVTQQHNGWLMVDDAHGTGVIGEQGRGSCWLQKVKPELLVVTFGKGFGVSGAAVLCSSTVADYLLQFARHLIYSTSMPPAQAQALRASLAVIRSDEGDARREKLAALITRFRAGVQDLPFTLADSCSAIQPLIVGDNSRALQLAEKLRQQGCWVTAIRPPTVPAGTARLRLTLTAAHEMQDIDRLLEVLHGNG
B1: the “stoichiometry N” value in the data set “SEC” worked out at 2.
